Reference: ChEMBL document CHEMBL2062428, “Cyclooxygenase-1-selective inhibitors based on the (E)-2'-des-methyl-sulindac sulfide scaffold” (J Med Chem, 2012)
Active and inactive are the calls of the source. No cut-off for these calls is given here.

These molecules were tested on OVCAR-3 (assay: Cytotoxicity against human OVCAR3 cells after 2 days by WST1 assay). Conditions: OVCAR-3, 48 h.
Type: functional, cell-based
How it was run: (§1)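 Viability of human ovarian carcinoma NIH-OVCAR-3 cells, which express COX-1 but no detectable COX-2, after a 2-day compound treatment. Concentrations up to 250 μM tested. EC50 for growth inhibition derived from concentration–response curves.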

`CC1=C(CC(=O)O)c2cc(F)ccc2/C1=C/c1ccc([S+](C)[O-])cc1` (stereo not given) [SULINDAC SULFOXIDE] and `CSc1ccc(/C=C2\C=C(CC(=O)O)c3cc(F)ccc32)cc1` are within 1.5-fold of each other in EC50: 210 µM for the first, 223 µM for the second.

`O=C(O)CC1=C/C(=C\c2ccc(-c3ccccc3)cc2)c2ccc(F)cc21` was tested, and the EC50 was 132 µM.

These molecules were tested against T1, Prostaglandin G/H synthase 2 (Mus musculus, UniProt Q05769) (assay: Inhibition of mouse COX-2 using [14C] arachidonic acid as substrate preincubated for 17 mins before substrate addition measured after 3 mins by thin-layer chromatographic analysis). Conditions: not given.
T1 sequence (Q05769 whole entry): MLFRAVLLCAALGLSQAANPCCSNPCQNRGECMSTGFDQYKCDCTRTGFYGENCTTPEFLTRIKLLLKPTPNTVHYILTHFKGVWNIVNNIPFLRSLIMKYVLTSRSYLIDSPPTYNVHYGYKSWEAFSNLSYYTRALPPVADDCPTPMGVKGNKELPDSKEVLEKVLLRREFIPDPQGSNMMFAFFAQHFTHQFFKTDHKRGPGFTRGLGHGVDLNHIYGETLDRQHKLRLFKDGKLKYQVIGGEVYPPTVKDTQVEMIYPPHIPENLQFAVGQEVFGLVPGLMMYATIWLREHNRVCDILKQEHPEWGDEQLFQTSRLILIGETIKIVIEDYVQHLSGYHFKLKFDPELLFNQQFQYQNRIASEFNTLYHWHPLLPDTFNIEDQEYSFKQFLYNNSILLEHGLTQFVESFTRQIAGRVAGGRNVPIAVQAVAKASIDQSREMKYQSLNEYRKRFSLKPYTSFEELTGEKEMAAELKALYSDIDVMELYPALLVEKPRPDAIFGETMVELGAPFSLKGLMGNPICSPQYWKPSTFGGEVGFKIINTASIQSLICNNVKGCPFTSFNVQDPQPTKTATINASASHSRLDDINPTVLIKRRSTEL

`O=C(O)CC1=C/C(=C\c2ccc(-c3ccccc3)cc2)c2ccc(F)cc21` gave an IC50 of over 4 µM.

Each molecule was assayed against T2, Prostaglandin G/H synthase 1 (Ovis aries) (UniProt P05979) (assay: Inhibition of ovine COX-1 using [14C] arachidonic acid as substrate at 25 uM preincubated for 17 mins before substrate addition measured after 3 mins by thin-layer chromatographic analysis). Conditions: not given.
T2 sequence (whole entry): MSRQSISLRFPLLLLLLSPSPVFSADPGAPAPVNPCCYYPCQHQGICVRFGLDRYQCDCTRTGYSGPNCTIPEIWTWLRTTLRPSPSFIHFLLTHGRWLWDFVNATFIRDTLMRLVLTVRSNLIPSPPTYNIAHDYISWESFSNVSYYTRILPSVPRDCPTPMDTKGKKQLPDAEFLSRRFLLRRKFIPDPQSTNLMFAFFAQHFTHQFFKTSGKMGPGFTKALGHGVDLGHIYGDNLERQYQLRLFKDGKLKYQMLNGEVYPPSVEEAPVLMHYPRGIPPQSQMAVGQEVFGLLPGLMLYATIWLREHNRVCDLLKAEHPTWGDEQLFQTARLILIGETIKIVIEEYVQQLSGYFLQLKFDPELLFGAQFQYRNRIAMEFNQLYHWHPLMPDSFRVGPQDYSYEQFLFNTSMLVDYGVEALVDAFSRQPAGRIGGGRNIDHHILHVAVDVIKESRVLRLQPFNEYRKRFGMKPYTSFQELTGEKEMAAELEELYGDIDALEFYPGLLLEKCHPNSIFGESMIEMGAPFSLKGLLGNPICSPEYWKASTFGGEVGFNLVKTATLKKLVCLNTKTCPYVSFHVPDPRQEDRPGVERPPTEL

With `COc1ccc2c(c1)C(CC(=O)O)=C/C2=C\c1ccc(SC)cc1` the inhibition was 19%.

These molecules were tested against T2, Prostaglandin G/H synthase 1 (Ovis aries) (assay: Inhibition of ovine COX-1 using [14C] arachidonic acid as substrate at 4 uM preincubated for 17 mins before substrate addition measured after 3 mins by thin-layer chromatographic analysis). Conditions: not given.
How it was run: (§2)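 Purified ovine COX-1 or murine COX-2 preincubated with a single 4 μM inhibitor concentration for 17 min. […] Reaction quenched; radioactive products extracted and quantified. Mean ± SEM of two experiments.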

`CSc1ccc(/C=C2\C=C(CC(=O)NS(=O)(=O)C(F)(F)F)c3cc(F)ccc32)cc1` and `CSc1ccc(/C=C2\C=C(CC(=O)O)c3cc(F)ccc32)cc1` are the same in inhibition: 65% for the first, 65% for the second.

Going from `CC(C)(C(=O)O)C1=C/C(=C\c2ccc(-c3ccccc3)cc2)c2ccc(F)cc21` to `O=C(O)CC1=C/C(=C\c2ccc(-c3ccccc3)cc2)c2ccc(F)cc21`, the inhibition rises from 58% to 75%.

Compared with `CCOC(=O)CC1=C/C(=C\c2ccc(-c3ccccc3)cc2)c2ccc(F)cc21`, `O=C(O)CC1=C/C(=C\c2cccc3ccccc23)c2ccc(F)cc21` is lower in inhibition: 64% for the first, 53% for the second.

Compared with `CCOC(=O)C(C)(C)C1=C/C(=C\c2cccc(-c3ccc(F)cc3)n2)c2ccc(F)cc21`, `CCOC(=O)C(C)(C)C1=C/C(=C\c2ccc(SC)cc2)c2ccc(F)cc21` is higher in inhibition: 24% for the first, 43% for the second.

First: CSc1ccc(/C=C2\C=C(CC(=O)NS(=O)(=O)c3ccc(C(C)=O)cc3)c3cc(F)ccc32)cc1
Second: CSc1ccc(/C=C2\C=C(CC(=O)NS(=O)(=O)c3ccc(C)cc3)c3cc(F)ccc32)cc1
The inhibition of the first is lower: 3.5% for the first, 55% for the second.

Work on `CCOC(=O)C(C)(C)C1=C/C(=C\c2ccc3c(c2)Cc2ccccc2-3)c2ccc(F)cc21` yielded an inhibition of 34%.

The molecules below were run on MDA-MB-231 (assay: Cytotoxicity against human MDA-MB-231 cells after 48 hrs by WST1 assay). Conditions: MDA-MB-231, 48 h.
Type: functional, cell-based

`CSc1ccc(/C=C2\C=C(CC(=O)NS(=O)(=O)C(F)(F)F)c3cc(F)ccc32)cc1` and `CSc1ccc(/C=C2/C(C)=C(CC(=O)O)c3cc(F)ccc32)cc1` [SULINDAC SULFIDE] are within 1.5-fold of each other in EC50: 215 µM for the first, 209 µM for the second.

Molecule `O=C(O)CC1=C/C(=C\c2ccc(-c3ccccc3)cc2)c2ccc(F)cc21` has an EC50 of 141 µM.

Each molecule was assayed against T3, Prostaglandin G/H synthase 1 (Ovis aries, UniProt P05979) (assay: Inhibition of ovine COX-1 using [14C] arachidonic acid as substrate preincubated for 17 mins before substrate addition measured after 3 mins by thin-layer chromatographic analysis). Conditions: not given.
T3 sequence (P05979 whole entry): T2 sequence (whole entry)

First: CC(C)(C(=O)O)C1=C/C(=C\c2ccc(-c3ccccc3)cc2)c2ccc(F)cc21
Second: O=C(O)CC1=C/C(=C\c2ccc(-c3ccccc3)cc2)c2ccc(F)cc21
The IC50 of the first is 3.9-fold higher: 2200 nM for the first, 570 nM for the second.

Work on `CCOC(=O)CC1=C/C(=C\c2ccc(-c3ccccc3)cc2)c2ccc(F)cc21` yielded an IC50 of 1100 nM.

The molecules below were run against T4, Prostaglandin G/H synthase 2 (Homo sapiens) (UniProt P35354) (assay: Inhibition of COX-2 in human HNSCC 1483 cells using [14C] arachidonic acid as substrate at 5 uM preincubated for 30 mins before substrate addition measured after 30 mins). Conditions: not given.
T4 sequence (whole entry): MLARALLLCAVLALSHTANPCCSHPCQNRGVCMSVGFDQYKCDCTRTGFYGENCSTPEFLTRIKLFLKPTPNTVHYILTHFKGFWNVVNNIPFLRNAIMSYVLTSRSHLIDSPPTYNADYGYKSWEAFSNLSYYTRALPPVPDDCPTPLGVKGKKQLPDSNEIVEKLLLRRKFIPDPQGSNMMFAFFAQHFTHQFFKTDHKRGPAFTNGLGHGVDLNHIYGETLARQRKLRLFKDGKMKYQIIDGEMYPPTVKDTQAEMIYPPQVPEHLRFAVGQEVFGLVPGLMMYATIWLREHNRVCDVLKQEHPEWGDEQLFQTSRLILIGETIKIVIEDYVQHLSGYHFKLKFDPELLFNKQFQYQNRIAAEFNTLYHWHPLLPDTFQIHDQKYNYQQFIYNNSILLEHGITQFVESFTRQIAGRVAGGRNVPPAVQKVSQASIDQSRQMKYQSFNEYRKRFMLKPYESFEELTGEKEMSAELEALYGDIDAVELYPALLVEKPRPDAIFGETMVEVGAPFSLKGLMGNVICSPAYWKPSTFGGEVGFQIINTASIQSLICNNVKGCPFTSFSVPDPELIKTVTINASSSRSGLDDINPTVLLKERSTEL
Type: cell-based

`CSc1ccc(/C=C2\C=C(CC(=O)O)c3cc(F)ccc32)cc1` was tested, and the inhibition was “inactive”.
For `O=C(O)CC1=C/C(=C\c2ccc(-c3ccccc3)cc2)c2ccc(F)cc21`, the inhibition was “inactive”.

What follows are molecules tested on OVCAR-3 (assay: Cytotoxicity against human OVCAR3 cells growth inhibition up to 250 uM after 2 days by WST1 assay). Conditions: not given.
Type: functional, cell-based
How it was run: as §1

With `CSc1ccc(/C=C2/C(C)=C(CC(=O)O)c3cc(F)ccc32)cc1` [SULINDAC SULFIDE] the “growth inhibition (GI)” value was “inactive”.

These molecules were tested against T5, Prostaglandin G/H synthase 2 (Mus musculus) (UniProt Q05769) (assay: Inhibition of mouse COX-2 using [14C] arachidonic acid as substrate at 4 uM preincubated for 17 mins before substrate addition measured after 3 mins by thin-layer chromatographic analysis). Conditions: not given.
T5 sequence (whole entry): T1 sequence (Q05769 whole entry)
How it was run: as §2

Going from `CSc1ccc(/C=C2\C=C(CC(=O)NS(=O)(=O)C(F)(F)F)c3cc(F)ccc32)cc1` to `CSc1ccc(/C=C2\C=C(CC(=O)O)c3cc(F)ccc32)cc1`, the inhibition falls from 15% to 10%.

Going from `O=C(O)CC1=C/C(=C\c2ccc(-c3ccccc3)cc2)c2ccc(F)cc21` to `CCOC(=O)CC1=C/C(=C\c2ccc(-c3ccccc3)cc2)c2ccc(F)cc21`, the inhibition rises from 1% to 28%.

Going from `O=C(O)CC1=C/C(=C\c2cccc3ccccc23)c2ccc(F)cc21` to `CCOC(=O)C(C)(C)C1=C/C(=C\c2ccc3c(c2)Cc2ccccc2-3)c2ccc(F)cc21`, the inhibition rises from 7% to 18%.

First: CCOC(=O)C(C)(C)C1=C/C(=C\c2cccc(-c3ccc(F)cc3)n2)c2ccc(F)cc21
Second: CCOC(=O)C(C)(C)C1=C/C(=C\c2ccc(SC)cc2)c2ccc(F)cc21
The inhibition of the first is higher: 21% for the first, 0% for the second.

Compared with `CSc1ccc(/C=C2\C=C(CC(=O)NS(=O)(=O)c3ccc(C(C)=O)cc3)c3cc(F)ccc32)cc1`, `CSc1ccc(/C=C2\C=C(CC(=O)NS(=O)(=O)c3ccc(C)cc3)c3cc(F)ccc32)cc1` is lower in inhibition: 26% for the first, 20% for the second.
